Laboratory results from article PMC7396739 (Drug Design, Development and Therapy, 2020).

Assays:
[1] = Crystallization inhibition of excipients; format: physicochemical; settings: after 5 min
Method in brief: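 Supersaturated stock (27 mg test compound in 5 mL 95% ethanol) added rapidly to 900 mL water, here with no excipient (control), at 37°C and 50 r/min. 5 mL samples were taken at 5–240 min and replaced with drug-free medium. Samples were filtered (0.22 µm) and assayed by HPLC (C18, acetonitrile-water 84:16, 1 mL/min, 203 nm). Run in triplicate.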

[2] = rats; cited from earlier work
[3] = Determination of saturated solubility of ASDs in distilled water; format: physicochemical; settings: 37±0.5°C, 48 h, drug:Soluplus 1:10 w/w, Figure 5A
Method in brief: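 Solid dispersions were made by co-precipitation from anhydrous ethanol, freeze-drying from 2% ethanol (−40°C 8 h, then −45°C 24 h), or microwave (700 W, 10 min) with liquid-nitrogen quench. Products were ground and sieved (60 mesh). Excess material was shaken in 5 mL water, then filtered (0.45 µm). Concentration was measured by HPLC (C18, acetonitrile-water 84:16, 203 nm).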

concentration of Dio in dissolution medium without excipient [1]: lower than the detection limit | solubility [3]: lower than the detection limit
SMILES: C[C@@H]1CC[C@@]2(OC1)O[C@H]1C[C@H]3[C@@H]4CC=C5C[C@@H](O)CC[C@]5(C)[C@H]4CC[C@]3(C)[C@H]1[C@@H]2C [Dio, diosgenin]
absolute bioavailability [2]: about 7%
